Screening results as filed in PubChem BioAssay.
OX1R antag-1: human HCRTR1 antagonism; AID 434989; CHO/OX1R cells, Fluo-8 calcium fluorescence, orexin A; O43613; inhibition, % at 5 µM; hit rate 0.43% among 330,000;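 active = inhibition above its plate's threshold, mean inhibition of all tested compounds on the plate plus 3 SD, cut at about 37% in these data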
TAAR1 ag: human TAAR1 agonism; Q96RJ0; CHO RD-HGA16 TAAR1, Fluo-8 calcium fluorescence; vehicle wells 0%, saturating PEA agonist 100%; activation, % at 3 µM; hit rate 0.99% among 360,000;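 active = activation above the mean activation of all test compounds in the run plus 3 SD, cut at about 38% in these data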
Target sequence (Q96RJ0 whole entry, looked up): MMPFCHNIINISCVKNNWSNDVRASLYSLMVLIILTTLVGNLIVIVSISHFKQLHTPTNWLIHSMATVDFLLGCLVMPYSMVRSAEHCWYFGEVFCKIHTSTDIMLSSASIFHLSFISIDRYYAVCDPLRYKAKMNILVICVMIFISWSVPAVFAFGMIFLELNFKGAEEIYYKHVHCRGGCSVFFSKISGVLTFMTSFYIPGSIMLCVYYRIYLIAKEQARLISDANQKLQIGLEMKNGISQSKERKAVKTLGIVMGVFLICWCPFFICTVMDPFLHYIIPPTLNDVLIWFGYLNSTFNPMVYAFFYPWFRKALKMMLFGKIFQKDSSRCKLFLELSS
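Test system: RD-HGA16 (CHO) cells co-expressing Gα16 and hTAAR1 | Doses: Single dose, 3 µM | Schedule: 17-24 h seeding, 75 min 37 °C dye, 30 min RT | Evaluation: % activation from peak over basal fluorescence ratio, DMSO-to-PEA scaled | Technique: Kinetic Fluo-8 calcium fluorescence | Benchmarks: Low control DMSO, high control PEA (EC100)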
CHO parental Ca: signal in parental CHO cells, OX1R antagonist counter-screen. parental CHO-K1, ATP-induced calcium, Fluo-8 fluorescence. inhibition, % at 5.6 µM. hit rate 0.63% among 330,000. AID 463079;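 active = inhibition above that plate's mean sample inhibition plus 3 SD, cut at about 26% in these data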
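Test system: untransfected parental CHO cell line; also added: ATP stimulus; dosing: 5.6 µM, single dose; signal: calcium-sensitive Fluo-8 fluorescence; measure: percent inhibition of ATP-evoked calcium rise, normalized to controls; benchmarks: low control ATP plus DMSO, high control DMSO only; replication: one well per compound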
OX1R antag-2: antagonists of human orexin 1 receptor (OX1R). hit rate 1.8% among 330,000. inhibition, % at 6.6 µM. OX1R-expressing cells, FRET antagonist read-out. O43613; in the data active = inhibition mostly above about 38%, no sharp cut-off; inactive = mostly below about 40%
GalR3 antag: human GalR3 antagonism; inhibition, % at 3 µM; O60755; hit rate 0.44% among 360,000; AID 651719; HEK293 GalR3-CNG cAMP membrane potential fluorescence; galR3 body fused to GalR1 C-terminus;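 active = inhibition above the screen-wide average plus 3 SD, cut at about 13% in these data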;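 also: forskolin and galanin both at EC90 stimulate the cells; cAMP rise reported by CNG channel membrane potential dye signal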
Target sequence (O60755 1-299 limits assumed): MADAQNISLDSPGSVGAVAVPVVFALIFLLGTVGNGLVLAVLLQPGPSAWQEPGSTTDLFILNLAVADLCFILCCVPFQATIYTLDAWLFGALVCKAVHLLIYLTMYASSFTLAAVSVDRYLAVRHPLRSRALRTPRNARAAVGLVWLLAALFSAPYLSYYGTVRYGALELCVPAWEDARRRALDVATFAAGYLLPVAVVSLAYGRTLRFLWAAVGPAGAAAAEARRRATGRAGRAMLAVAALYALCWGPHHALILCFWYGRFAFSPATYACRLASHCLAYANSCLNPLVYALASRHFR
TAAR1 antagonist: human TAAR1 antagonism; AID 624466; Q96RJ0; inhibition, % at 3 µM; CHO RD-HGA16 TAAR1, Fluo-8 calcium fluorescence, antagonist; hit rate 1.5% among 360,000;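 active = inhibition above a per-plate cutoff, the mean inhibition of test compounds on that plate plus 3 SD, cut at about 49% in these data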
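System: CHO RD-HGA16 cells bearing hTAAR1. Reagent: EC80 β-phenethylamine stimulus. Schedule: seeding 17-24 h prior, 75-min 37 °C, 30-min RT dye loading. Signal: Fluo-8 intracellular calcium dye fluorescence, real-time kinetic reads. Read-out: % inhibition from peak post-agonist over basal fluorescence ratio. Benchmarks: vehicle wells and EC80 agonist wells. Replicates: n of 1.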
TAAR1 ag confirm: human TAAR1 agonism, confirmed; shares compounds with TAAR1 ag; CHO RD-HGA16 TAAR1, Fluo-8 calcium fluorescence; scaled: DMSO 0%, maximal phenethylamine 100%; activation, % at 3 µM; hit rate 82% among 2,400; AID 651783;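 active = activation above a cutoff set at the run's mean compound activation plus 3 SD, cut at about 39% in these data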
Ga16 nonsel ag: counter-screen for TAAR1 agonists: nonselective agonists in parental cells. shares compounds with TAAR1 ag. CHO-Ga16 parental, Fluo-8 calcium fluorescence; normalized to maximal ATP response, DMSO zero. activation, % at 3 µM. hit rate 50% among 2,400. AID 651787;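 active = activation above the run cutoff, the mean activation over all tested wells plus 3 SD, cut at about 12% in these data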
TAAR1 desensitize: human TAAR1 agonist that also desensitizes the receptor | shares compounds with TAAR1 ag | CHO RD-HGA16 hTAAR1, Fluo-8 calcium, beta-PEA response inhibition | inhibition, % at 3 µM | hit rate 46% among 2,400 | AID 651951;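 active = inhibition above the run cutoff, the mean inhibition of all test compounds plus 3 SD, cut at about 49% in these data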;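 also: beta-PEA stimulus applied at its EC80; loss of beta-PEA calcium signal after compound pretreatment read as receptor desensitization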
Ga16 nonsel ant: nonselective Ga16 antagonist in TAAR1 agonist counter-screen; shares compounds with TAAR1 ag; CHO-Ga16 ATP-induced calcium, Fluo-8 fluorescence; AID 651952; hit rate 39% among 2,400; inhibition, % at 3 µM;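 active = inhibition above the plate's mean compound inhibition plus 3 SD, computed per plate, cut at about 22% in these data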
Large screens that a line does not name were inactive (follow-up assays come after a bar, where shown). In the library only some 4.3% were active in any assay of this set; here they are far more common.

NS(=O)(=O)c1ccc(CCNC(=O)c2ccccc2Cc2ccccc2)cc1	none
CCn1c2ccccc2c2nnc(SCCN3CCCCC3)nc21	none
COc1ccc(Cc2nnc(NC(=O)CSc3ccccc3)s2)cc1	TAAR1 ag 48.9, TAAR1 antagonist 50.1 | TAAR1 ag confirm inactive | Ga16 nonsel ag inactive | TAAR1 desensitize inactive | Ga16 nonsel ant inactive
COc1ccc2c(c1)nc(SCC(=O)C(C)(C)C)n2C	none
NS(=O)(=O)c1ccc(NC(=S)NCCc2ccccc2)cc1	TAAR1 ag 54.2 | TAAR1 ag confirm 81.8 | Ga16 nonsel ag inactive | TAAR1 desensitize 68.3 | Ga16 nonsel ant inactive
Cn1ccnc1C1CCCCN1C(=O)c1cc(COc2ccc(F)cc2F)on1 (configuration not stated)	TAAR1 ag 56 | TAAR1 ag confirm inactive | Ga16 nonsel ag inactive | TAAR1 desensitize inactive | Ga16 nonsel ant inactive
CCCCNC(=O)C1(C)CCN1Cc1cccc2c(OC)cc(C(=O)OCC)cc12 (configuration not stated)	none (no result: OX1R antag-1, CHO parental Ca, OX1R antag-2)
O=C(c1ccccc1)c1ccc(OCC(O)CNCc2cccc(Cl)c2)cc1 (configuration not stated)	TAAR1 ag 58 (no result: OX1R antag-1, CHO parental Ca, OX1R antag-2) | TAAR1 ag confirm 95 | Ga16 nonsel ag 43 | TAAR1 desensitize 60 | Ga16 nonsel ant 40
COc1ccc(-c2oc3c4c2C(=O)OCCOC4CCC3)cc1 (configuration not stated)	none (no result: OX1R antag-1, CHO parental Ca, OX1R antag-2)
CCCOc1ccc(OCCOCCN2CCc3ccccc3C2)cc1	TAAR1 ag 102 | TAAR1 ag confirm 77 | Ga16 nonsel ag inactive | TAAR1 desensitize 64 | Ga16 nonsel ant inactive
O=C(CN1CCCCC1)Nc1scc2c1c(=O)oc1ccccc12	none
CN(C)S(=O)(=O)c1ccc(C(=O)NCC(=O)N/N=C/c2ccccc2)cc1	none (no result: TAAR1 ag, TAAR1 antagonist) | Ga16 nonsel ag inactive | Ga16 nonsel ant inactive
CC(C)CNC(=O)c1ccccc1-c1ccccc1C(=O)O	TAAR1 ag 54 | TAAR1 ag confirm inactive | Ga16 nonsel ag inactive | TAAR1 desensitize inactive | Ga16 nonsel ant inactive
CN(Cc1ccccc1)c1cc2c(c3c1ccn3C)C1CCC2C1 (configuration not stated)	none (no result: OX1R antag-1, CHO parental Ca, OX1R antag-2)
COc1ccc(NC(=O)CN2C(=O)C(c3ccccc3)=NC23CCCCCC3)cc1	none
COc1cccc(CNC(=O)[C@H]2CCCN2)c1	none (no result: OX1R antag-1, CHO parental Ca, OX1R antag-2)
Cc1ccc(F)cc1C(=O)N1CCOCC1c1cc(C(=O)NCc2ccccc2)no1 (configuration not stated)	none (no result: OX1R antag-1, CHO parental Ca, OX1R antag-2)
O=C(Nc1nnc(-c2cccs2)o1)c1cccc(C(F)(F)F)c1	TAAR1 ag 90 | TAAR1 ag confirm 45 | Ga16 nonsel ag 51 | TAAR1 desensitize inactive | Ga16 nonsel ant 25
Cc1cc(C(=O)NNC(=O)COc2ccccc2Cl)n[nH]1	none
Nc1cccc(N2C(=O)c3cccc4c(N)ccc(c34)C2=O)c1	none
N#C/C(=C/c1ccc(N2CCCCC2)o1)C(=O)Nc1ccc2ccccc2c1	TAAR1 ag 268.2, TAAR1 antagonist 107.1 (no result: OX1R antag-1, CHO parental Ca, OX1R antag-2) | TAAR1 ag confirm 199.2 | Ga16 nonsel ag 223.2 | TAAR1 desensitize 93.4 | Ga16 nonsel ant 94.7
COc1cccc(-c2ccc(NC(=O)C3CCCN(Cc4cnc(N(C)C)s4)C3)cc2)c1 (configuration not stated)	TAAR1 ag 63 | TAAR1 ag confirm 64 | Ga16 nonsel ag 33 | TAAR1 desensitize inactive | Ga16 nonsel ant inactive
CCCCCNC(=O)C(CCc1ccccc1)n1c(=O)c(-c2ccccc2)nc2ccccc21 (configuration not stated)	none (no result: OX1R antag-1, CHO parental Ca, OX1R antag-2)
COc1ccccc1CCn1cnc(C)c1CC(C)C	TAAR1 ag 76 (no result: OX1R antag-1, CHO parental Ca, OX1R antag-2) | TAAR1 ag confirm 69 | Ga16 nonsel ag inactive | TAAR1 desensitize inactive | Ga16 nonsel ant inactive
CCc1nc2ccc(C(=O)Nc3ccc(OC)c(OC)c3)cn2c1N(C)CCC(C)C	TAAR1 ag 82 (no result: OX1R antag-1, CHO parental Ca, OX1R antag-2) | TAAR1 ag confirm 99 | Ga16 nonsel ag 68 | TAAR1 desensitize inactive | Ga16 nonsel ant inactive
O=C(NC1CC1)c1ccc2nc([C@@H]3O[C@H](CO)[C@H](O)[C@H](O)[C@H]3O)[nH]c2c1	none (no result: OX1R antag-1, CHO parental Ca, OX1R antag-2)
COc1cc(/C=N/NC(=O)c2cccc([N+](=O)[O-])c2)ccc1OC(=O)c1ccco1	none
COc1ccc(C(CNC(=O)CNC(=O)c2cccc(F)c2)N2CCOCC2)cc1 (configuration not stated)	none (no result: OX1R antag-1, CHO parental Ca, OX1R antag-2)
CC(=NCCc1ccccc1)C1=C(O)COC1=O	TAAR1 ag 83 | TAAR1 ag confirm 78 | Ga16 nonsel ag inactive | TAAR1 desensitize inactive | Ga16 nonsel ant inactive
CC(O)[C@H]1CNCCN1CCc1cccc(F)c1 (some centres not stated)	TAAR1 ag 74 | TAAR1 ag confirm 67 | Ga16 nonsel ag inactive | TAAR1 desensitize inactive | Ga16 nonsel ant inactive
O=C(O)c1ccc(NC(=S)NC(=O)c2ccc3ccccc3c2)cc1	TAAR1 ag 47 | TAAR1 ag confirm 40 | Ga16 nonsel ag 32 | TAAR1 desensitize inactive | Ga16 nonsel ant 26
O=c1c2cc([N+](=O)[O-])ccc2sn1-c1ccccc1	none (no result: OX1R antag-1, CHO parental Ca, OX1R antag-2)
COc1ccc(C(=O)c2ccc(N(C)C)cc2)c(OC)c1	none
CC(=O)Nc1ccc(NC(=O)C(C)OC(=O)CN2C(=O)C3CCCCC3C2=O)cc1 (configuration not stated)	none (no result: OX1R antag-1, CHO parental Ca, OX1R antag-2)
O=C(CSCc1ccccc1)NCCc1ccc(F)cc1	none
COc1ccc(C)cc1N=Nc1ccc(O)c2ncccc12	none (no result: OX1R antag-1, CHO parental Ca, OX1R antag-2)
CC1(C(=O)NS(=O)(=O)c2cccc(Cl)c2)CCN1C(=O)c1ccccc1 (configuration not stated)	none (no result: OX1R antag-1, CHO parental Ca, OX1R antag-2)
CSc1ncnc2c1ncn2CCCNCCCc1ccccc1	none (no result: OX1R antag-1, CHO parental Ca, OX1R antag-2)
COC(=O)c1ccc(COc2ccc(-c3nn[nH]n3)cc2)cc1	TAAR1 ag 51 | TAAR1 ag confirm inactive | Ga16 nonsel ag inactive | TAAR1 desensitize inactive | Ga16 nonsel ant inactive
